PMI act hi M6P: human PMI activators, high substrate, primary screen, biochemical, fluorescence intensity, near-saturating mannose 6-phosphate; coupled PMI enzyme assay, resazurin fluorescence, 20 min; hits give high values; 1 = untreated enzyme, 0 = substrate-free blank; Mannose-6-phosphate isomerase (Homo sapiens), P34949; 0.34% of 190,000 active; activation factor at 20 µM;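 active = activation factor of 2 or more at 20 µM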
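Test system: human PMI in coupled enzyme assay; Input: PMI at 15 ng/mL final; Medium: HEPES buffer, pH 7.4; Schedule: 20 min incubation at room temperature; Technique: resorufin fluorescence at Ex 544/Em 590 nm; Compound: 20 µM single dose; Probe or stimulus: Near-saturating mannose-6-phosphate, 1.0 mM.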
PMI act: activators of human PMI, primary screen, biochemical, fluorescence intensity, near-Km mannose 6-phosphate. purified human PMI, coupled resazurin fluorescence, 20 min; hits give high values; 1 = vehicle control, 0 substrate-free wells. AID 1214, 2008. Mannose-6-phosphate isomerase (Homo sapiens), P34949. 0.005% of 190,000 active. activation factor at 20 µM;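 active = activation factor of 2 or more at 20 µM, relative to plate controls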
Diaph act CS: compounds boosting diaphorase resazurin reduction – biochemical, uHTS, resorufin fluorescence, counter-screen for diaphorase-coupled primary assays, primary screen; AID 1229, 2008; 0.005% of 190,000 active; Diaphorase/resazurin coupled assay, 16 min; hits give high values; 1 = vehicle wells, 0 = NADH-free wells; activation factor at 20 µM;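 active = diaphorase activity raised at least twofold by the compound at 20 µM; inactive = activation factor below 2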
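Test system: Clostridium kluyveri diaphorase, purified enzyme; input: enzyme 0.07 U/mL final; buffer or medium: 50 mM HEPES pH 7.4 with 4.542 mM MgCl2, 0.005% Tween 20; also added: 0.114 mM NADH and 0.1 mM resazurin, final amounts; schedule: 16 min enzyme reaction, ambient temperature; technique: fluorescence of resorufin, 544 nm excitation, 590 nm emission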
G6PDH counter: L. mesenteroides G6PDH inhibitors, counter-screen for G6PDH-coupled screening assays, biochemical, Leuconostoc mesenteroides enzyme; glucose-6-phosphate dehydrogenase [Leuconostoc mesenteroides]; Purified L. mesenteroides G6PDH, diaphorase/resazurin coupled fluorescence, 45 min; inhibition, % at 5 µM; 0.12% of 200,000 active; AID 1020, 2008; in the data active = inhibition above about 50%
Diaphorase inh: diaphorase inhibitors and chemical oxidizers, primary screen, counter-screen for diaphorase-coupled primary assays, biochemical, uHTS, resorufin fluorescence; diaphorase resazurin-to-resorufin fluorescence, NADH, 16 min; bacterial (C. kluyveri) enzyme, not human; inhibition, % at 20 µM; 0.69% of 190,000 active; AID 1217, 2008;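 active = primary screen inhibition at 20 µM above a set limit, cut at about 50% in these data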;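 also: plate controls were DMSO with full reaction for no effect and wells lacking NADH for full effect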
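Test system: Clostridium kluyveri diaphorase enzyme / Quantity: diaphorase at 0.14 U/mL in enzyme working solution / Incubation: 16-min room-temperature incubation before reading / Benchmarks: NADH-free wells as positive control, DMSO-only neutral wells / Signal: resorufin fluorescence 544/590 nm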
ROMK mod: ROMK potassium channel modulators, primary screen, cell-based, thallium flux, MLSMR library | Tet-inducible ROMK, thallium flux fluorescence; actives lie on both sides | B-score at 10 µM | AID 1918, 2009 | 2% of 130,000 active | ATP-sensitive inward rectifier potassium channel 1 (Homo sapiens), P48048;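 active = signal ratio slope over the read window, or its plate-corrected B-score, at least 3 SD from the plate mean, either direction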;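 also: B-score of the F/F0 ratio slope over 7 to 12 s after thallium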
Target sequence (P48048 whole entry, looked up): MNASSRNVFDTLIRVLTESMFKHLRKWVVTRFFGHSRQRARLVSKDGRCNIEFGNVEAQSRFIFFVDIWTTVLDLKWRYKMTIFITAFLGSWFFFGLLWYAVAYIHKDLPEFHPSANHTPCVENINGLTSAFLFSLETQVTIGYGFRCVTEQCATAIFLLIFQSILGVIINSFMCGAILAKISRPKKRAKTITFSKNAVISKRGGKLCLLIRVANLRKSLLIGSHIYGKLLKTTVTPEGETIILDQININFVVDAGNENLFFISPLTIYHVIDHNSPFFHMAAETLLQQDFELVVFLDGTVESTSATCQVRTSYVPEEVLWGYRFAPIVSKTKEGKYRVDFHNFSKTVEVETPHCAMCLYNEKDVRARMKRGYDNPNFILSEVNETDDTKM
ROMK hit retest: ROMK channel modulator hit retest, confirmation, cell-based, thallium flux, duplicate, resupplied hits; fluorescence ratio; hits give low values; shares compounds with ROMK mod; AID 1917, 2009; normalized thallium flux (F/F0 slope) at 10 µM; 54% of 3,000 active;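 active = Flux at 10 µM at least 3 SD below or above vehicle control mean in one or both replicates; inconclusive = no clear call, values can overlap the other calls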
Numbers without * were called inactive; ? = inconclusive; / = not tested or not shown. Sampled rows, rich in hits. Any-hit rate of the full collection: about 2.2%.

SMILES	PMI act hi M6P	PMI act	Diaph act CS	G6PDH counter	Diaphorase inh	ROMK mod	ROMK hit retest
Cc1cccc(C(=O)N2c3ccccc3C(=O)OC2c2ccc3c(c2)OCO3)c1 (centres undefined)	0.9	0.9	0.8	8.4	18.4	0.743	/
O=S(=O)(Nc1cccc(Cl)c1)c1ccc2oc(=S)[nH]c2c1	1.3	1.4	0.9	5.4	6.4	0.289	/
Cc1nn(-c2ccccc2)c(N2CCCC2)c1/C=C1\N=C(c2ccc(F)cc2)OC1=O	1.1	1	0.9	3.0	6.5	-1.48*	0.0657*
CCCNC(=O)c1cc(-c2ccc(Br)cc2)on1	1	0.9	0.9	-3.5	11.9	/	0.0804
Oc1ccccc1N=Cc1c(O)ccc2ccccc12	/	/	/	/	/	/	0.0451*
COc1ccc(-n2cc(C(=O)c3cc(Cl)ccc3O)cc(C#N)c2=O)cc1	1	1	0.9	2.0	10.7	2.69*	0.0753
O=C(O)c1ccc2nc(-c3ccccc3)c(-c3ccccc3)nc2c1	0.8	0.8	0.8	1.2	17.6	/	/
COC(=O)C1=NN(C(=O)c2ccc(Cl)cc2)C(O)(c2ccccc2)C1 (centres undefined)	1	1.2	1	7.1	2.2	/	/
COc1ccc(C(=O)NCCSC2CCCCC2)cc1	0.9	1	0.9	-5.3	12.5	-2.21*	?
CCNc1ccc(S(=O)(=O)N(C)C)cc1NCC(=O)Nc1ccc(Br)cc1F	0.9	0.8	0.9	18.8	13.0	-3.23*	0.0624*
COc1ccc(CNc2oc(COc3ccc(Cl)cc3)nc2C#N)cc1	0.9	0.9	0.7	0.5	25.9	-2.14*	0.0729
CC(C)=CCC/C(C)=C/CCC(C)NCCN1CCNCC1 (centres undefined)	1	1	1.1	3.4	-9.1	-3.32*	0.0539*
Cc1ccccc1-n1sc2cc(F)ccc2c1=O	0.2	-0.1	0.9	6.1	9.8	-4.71*	0.0567*
Cc1cc(Oc2ccc(=O)n(C)n2)nc(=S)[nH]1	0.9	0.9	0.6	8.4	38.5	0.632	/
Cc1ccc(S(=O)(=O)n2c([N+](=O)[O-])cnc2C)c(C)c1C	1.2	1.1	0.9	-3.5	5.9	0.628	/
COc1ccc(NS(=O)(=O)c2ccc(N3CCCC3=O)cc2)cn1	1	1	1	-1.6	3.7	2.32*	0.0813
Cc1ccc(S(=O)(=O)NCCCNS(C)(=O)=O)cc1	1	1	1	6.2	2.0	/	/
Cc1cccc(C)c1OCC(O)CNS(=O)(=O)c1ccccc1C(=O)N1CCCCC1 (centres undefined)	1	1	0.9	5.8	8.3	-1.82	0.0755
Cc1c(C)n(CC(O)CNc2ccccc2)c2ccccc12 (centres undefined)	0.7	0.7	0.6	9.1	39.0	0.0447	/
CCSc1nccc(-c2nn(-c3ccc(C)cc3)ccc2=O)n1	1	0.9	0.8	-0.9	20.4	3.06*	0.0877
CCCCc1cc(=O)oc2cc(C)cc(O)c12	0.9	1	0.9	4.3	13.7	/	0.0542*
COc1c(C)cc(C(=O)C2CCCN(C(=O)/C=C/c3ccccn3)C2)cc1C (centres undefined)	1	0.9	0.9	8.2	11.9	-0.278	/
CCOC(=O)N1CCN(S(=O)(=O)c2ccc3c(c2)OCC(=O)N3)CC1	1	1.1	0.9	8.1	5.8	-2.46*	0.0578*

Screening data (PubChem)
